Measurements of several laboratories.
Compare with care: the assays were run in different laboratories. pEC50: −log10 of the molar value.
Effect on: cell growth or viability

Structure (SMILES)	cell line	assay	setting	endpoint	result
Cc1n[nH]c2ccc3nc(-c4ccc(C(=O)NCCN(C)C)cc4F)c4c(c3c12)CCCCC4	22Rv1	–	72 h	GI50	4620 nM
Cc1ncsc1-c1ccc(CNC(=O)[C@@H]2C[C@@H](O)CN2C(=O)[C@@H](NC(=O)COCCOCCOCCNC(=O)C[C@@H]2N=C(c3ccc(Cl)cc3)c3c(sc(C)c3C)-n3c(C)nnc32)C(C)(C)C)cc1	22Rv1	MTT	6 days	IC90	1850 nM
COc1ccc(NC(=O)NCc2cn(Cc3ccccc3C)nn2)cc1	NCI-H1299	CCK-8	50 µM, 72 h	viability	68.9%
O=C(Nc1cccc(-c2cn(Cc3ccc(Br)cc3)nn2)c1)Nc1ccccc1Br	NCI-H1299	CCK-8	50 µM, 72 h	viability	108%
C=C(NC(=O)C(=C)NC(=O)c1csc(C2=N[C@@H]3c4csc(n4)[C@H]4NC(=O)c5csc(n5)[C@H]([C@](C)(O)[C@@H](C)O)NC(=O)[C@H]5CSC(=N5)/C(=C/C)NC(=O)[C@H]([C@@H](C)O)NC(=O)c5csc(n5)[C@]3(CC2)NC(=O)[C@H](C)NC(=O)C(=C)NC(=O)[C@H](C)NC(=O)[C@H]([C@@H](C)CC)N[C@@H]2C=Cc3c([C@H](C)O)cc(nc3[C@H]2O)C(=O)O[C@@H]4C)n1)C(N)=O	PC3-TxR	–	–	pEC50	< 4.52
Cc1ccccc1Cn1cc(-c2cccc(NC(=O)Nc3ccc(F)cc3)c2)nn1	NCI-H1299	CCK-8	50 µM, 72 h	viability	114%
O=C(Nc1ccc(Cl)cc1)Nc1cccc(-c2cn(Cc3cccc(Cl)c3)nn2)c1	NCI-H1299	CCK-8	50 µM, 72 h	viability	104%
CN(C)CCNC(=O)c1ccc(-c2nc3ccc4[nH]ncc4c3c3c2CCCCC3)c(F)c1	22Rv1	–	72 h	GI50	2130 nM
COc1ccc(NC(=O)Nc2cccc(-c3cn(Cc4ccc(Cl)cc4)nn3)c2)cc1	NCI-H1299	CCK-8	50 µM, 72 h	viability	156%
Cc1n[nH]c2ccc3nc(-c4ccc(C(=O)NCCN(C)C)cc4F)c4c(c3c12)CCCC4	22Rv1	–	72 h	GI50	556 nM
O=C(Nc1ccc(Cl)cc1)Nc1ccc(-c2cn(Cc3cccc(Cl)c3)nn2)cc1	NCI-H1299	CCK-8	50 µM, 72 h	viability	82.8%
CN(C)CCNC(=O)c1ccc(-c2nc3ccc4[nH]ncc4c3c3c2CCCC3)cc1	22Rv1	–	72 h	GI50	1800 nM
O=C(NCc1cn(Cc2cccc(Cl)c2)nn1)Nc1ccc(Cl)cc1	NCI-H1299	CCK-8	50 µM, 72 h	viability	91.6%
COc1ccc(NC(=O)Nc2cccc(-c3cn(Cc4cccc(Cl)c4)nn3)c2)cc1	NCI-H1299	CCK-8	50 µM, 72 h	viability	134%
CCc1nc(C(N)=O)c(Nc2ccc(N3CCC(N4CCN(C)CC4)CC3)c(OC)c2)nc1NC1CCOCC1	22Rv1	–	72 h	GI50	1520 nM
COc1ccc(NC(=O)Nc2cccc(-c3cn(Cc4ccccc4C)nn3)c2)cc1	NCI-H1299	CCK-8	50 µM, 72 h	viability	125%
O=C(NCc1cn(Cc2ccc(Cl)cc2)nn1)Nc1ccc(Cl)cc1	NCI-H1299	CCK-8	50 µM, 72 h	viability	82.3%
